Experimental data published in article PMC11276401 (RSC Advances, 2024).
Several values for one entry are separate records, joined by “and”; a condition that tells them apart may be missing. Equal entries are not always repeated.

Key:
bovine brain tubulin = assay: Tubulin polymerization assay; format: biochemical; settings: read-out: Tubulin polymerization inhibition IC50; 2 mg/mL tubulin, 37 °C
HeLa = assay: SRB assay, in vitro anticancer activity; format: cell-based; settings: Homo sapiens, 48 h, read-out: GI50 HeLa
MIAPACA = assay: SRB assay, in vitro anticancer activity; format: cell-based; settings: Homo sapiens, MIA PaCa-2, 48 h, read-out: GI50 MIAPACA
HeLa and MIAPACA = assay: SRB assay, range stated over two cell lines; format: cell-based; settings: Homo sapiens, read-out: GI50 against HeLa and MIAPACA
MCF-7 = assay: SRB assay, in vitro anticancer activity; format: cell-based; settings: Homo sapiens, MCF7, 48 h, read-out: GI50 MCF-7
[1] = system: caspase 3/7 in MCF-7 cells; assay: Caspase-Glo 3/7 activation assay; format: cell-based, human; settings: 20 μg ml^−1, 24 h
Summary of the method: (§1)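 Caspase 3/7 activation in the named human cancer cells is expressed as percent activation after treatment with the test compound. Podophyllotoxin is run alongside as the positive control.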

[2] = system: caspase 3/7, 8, and 9 in HeLa, MCF-7 and MIA PaCa2 cancer cells; assay: Caspase 3/7, 8 and 9 activation, values not assigned to a caspase or cell line; format: cell-based, human; settings: MCF-7 and MIA PaCa2 cells, assignment and concentration not clear
[3] = system: caspase 3/7 in HeLa cells; assay: Caspase-Glo 3/7 activation assay; format: cell-based, human; settings: 20 μg ml^−1, 24 h
Summary of the method: as §1

MCF-7, HeLa and MIAPACA = assay: SRB assay, range stated over three cell lines; format: cell-based; settings: Homo sapiens, read-out: GI50 against three cell lines
Summary of the method: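 Human MCF-7, HeLa and MIA PaCa-2 cancer cell lines are exposed to the test compounds, with podophyllotoxin as positive control. Growth inhibition is reported as GI50.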

[4] = system: caspase 3/7 in MIA PaCa2 cells; assay: Caspase-Glo 3/7 activation assay; format: cell-based, human; settings: 20 μg ml^−1, 24 h
Summary of the method: as §1

| SMILES | IC50 (bovine brain tubulin) | GI50 (HeLa) | GI50 (MIAPACA) | GI50 (MCF-7) | GI50 (HeLa and MIAPACA) | caspase 3/7 activation [1] | caspase 3/7, 8, and 9 activations [2] | caspase 3/7 activation [3] | GI50 (MCF-7, HeLa and MIAPACA) | caspase 3/7 activation [4] |
| --- | --- | --- | --- | --- | --- | --- | --- | --- | --- | --- |
| COc1cc([C@@H]2c3cc4c(cc3[C@@H](OCc3cc(-c5cc(C)cc(C)c5)no3)[C@H]3COC(=O)C23)OCO4)cc(OC)c1OC (some centres unmarked) [Compound 6d] |  | 2740 ± 520 nM | 2280 ± 290 nM | 1340 ± 230 nM |  |  |  |  |  |  |
| COc1cc([C@@H]2c3cc4c(cc3[C@@H](OCc3cc(-c5cc(Cl)cc(Cl)c5)no3)[C@H]3COC(=O)C23)OCO4)cc(OC)c1OC (some centres unmarked) [Compound 6m] | 3790 nM | 2190 ± 840 nM | 2330 ± 180 nM | 360 ± 170 nM |  |  | 44.8% and 53.4% and 65.0% and 63.0% and 41.9% and 51.7% |  |  |  |
| COc1cc([C@@H]2c3cc4c(cc3[C@@H](OCc3cc(-c5cccc(C)c5)no3)[C@H]3COC(=O)C23)OCO4)cc(OC)c1OC (some centres unmarked) [Compound 6c] |  | 3830 ± 1540 nM | 4670 ± 1930 nM | 3920 ± 820 nM |  |  |  |  |  |  |
| COc1cc([C@@H]2c3cc4c(cc3[C@H](O)[C@H]3COC(=O)[C@H]23)OCO4)cc(OC)c1OC [Podophyllotoxin, podophyllotoxin, reference compound] | 840 nM | 740 ± 230 nM | 510 ± 120 nM | 310 ± 190 nM | 510 to 740 nM | 91.9% |  | 86.9% | 310 to 510 nM | 88.6% |

Further lines, with some results ahead:

| IC50 (bovine brain tubulin) | GI50 (HeLa) | GI50 (MIAPACA) | GI50 (MCF-7) | SMILES | GI50 (HeLa and MIAPACA) | caspase 3/7 activation [1] | caspase 3/7, 8, and 9 activations [2] | caspase 3/7 activation [3] | GI50 (MCF-7, HeLa and MIAPACA) | caspase 3/7 activation [4] |
| --- | --- | --- | --- | --- | --- | --- | --- | --- | --- | --- |
| 1320 nM | 1110 ± 290 nM | 1540 ± 180 nM | 230 ± 120 nM | COc1cc([C@@H]2c3cc4c(cc3[C@@H](OCc3cc(-c5ccc([N+](=O)[O-])cc5)no3)[C@H]3COC(=O)C23)OCO4)cc(OC)c1OC (some centres unmarked) [Compound 6j] | 1030 to 1540 nM | 90.1% |  |  |  |  |
|  | 3050 ± 1020 nM | 3140 ± 320 nM | 2130 ± 370 nM | COc1cc([C@@H]2c3cc4c(cc3[C@@H](OCc3cc(-c5ccc(Cl)cc5)no3)[C@H]3COC(=O)C23)OCO4)cc(OC)c1OC (some centres unmarked) [Compound 6f] |  |  |  |  |  |  |
|  | 7480 ± 690 nM | 6840 ± 2010 nM | 4320 ± 830 nM | COc1cc([C@@H]2c3cc4c(cc3[C@@H](OCc3cc(-c5ccc(Br)cc5)no3)[C@H]3COC(=O)C23)OCO4)cc(OC)c1OC (some centres unmarked) [Compound 6g] |  |  |  |  |  |  |
|  | 6120 ± 1080 nM | 13100 ± 3270 nM | 4870 ± 790 nM | COc1cc([C@@H]2c3cc4c(cc3[C@@H](OCc3cc(-c5ccc(F)cc5)no3)[C@H]3COC(=O)C23)OCO4)cc(OC)c1OC (some centres unmarked) [Compound 6h] |  |  |  |  |  |  |
|  | 9680 ± 3120 nM | 18300 ± 2870 nM | 3150 ± 430 nM | COc1cc([C@@H]2c3cc4c(cc3[C@@H](OCc3cc(-c5cccc(Cl)c5)no3)[C@H]3COC(=O)C23)OCO4)cc(OC)c1OC (some centres unmarked) [Compound 6k] |  |  |  |  |  |  |
